Test results taken from ChEMBL document CHEMBL3352401, “Synthesis and antiviral activity of new phenylimidazopyridines and N-benzylidenequinolinamines derived by molecular simplification of phenylimidazo[4,5-g]quinolines” (Eur J Med Chem, 2014).

Legend:
[1] = Cytotoxicity against mock-infected African green monkey Vero 76 cells assessed as reduction in proliferation after 48 to 96 hrs by MTT method; format: cell-based; details: chlorocebus sabaeus, Vero 76 cells (mock-infected)
Summary of the method: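 Vero-76 cells seeded at 4 × 10⁵ cells/mL in D-MEM with L-glutamine, kanamycin and 10% FBS. Incubated at 37 °C, 5% CO₂, with or without serial dilutions of compound; viability read by MTT after 48–96 h. Run in parallel with antiviral assays. CC50 obtained by linear regression of % of untreated control.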

[2] = Cytotoxicity against mock-infected bovine MDBK cells assessed as reduction in proliferation after 72 hrs by MTT method; format: cell-based, Bos taurus; details: cattle
Summary of the method: (§1)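 MDBK and BHK cells seeded at 6 × 10⁵ and 1 × 10⁶ cells/mL respectively. Medium was MEM-Earle with L-glutamine, 1 mM pyruvate and kanamycin, plus 10% horse serum (MDBK) or 10% FBS (BHK). Cells exposed to serial compound dilutions at 37 °C, 5% CO₂; MTT viability read at 72 h. CC50 by linear regression versus untreated controls.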

[3] = system: Human immunodeficiency virus 1; assay: Antiviral activity against HIV-13B infected in MT4 cells assessed as protection from virus-induced cytopathogenicity after 4 days by MTT method; format: functional, organism-based; details: Human immunodeficiency virus 1, 3B, MT4, 96 h
Summary of the method: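 HIV-1 IIIB, taken from persistently infected H9/IIIB supernatant. MT-4 cells (1×10⁴/well) in RPMI with serial compound dilutions, infected with 100 CCID50 (m.o.i. 0.01). Viability by MTT after 4 days at 37 °C. EC50 = 50% protection from cytopathogenicity, by linear regression against untreated controls. Compounds kept as 100 mM DMSO stocks, diluted in medium.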

[4] = Antiviral activity against Vaccinia virus Lister ATCC VR-1549 infected in Vero 76 cells after 3 days by plaque reduction assays; format: functional, cell-based; details: ATCC VR-1549, Vero 76, 72 h
[5] = Antiviral activity against Bovine viral diarrhea virus 1-NADL ATCC VR-534 infected in MDBK cells assessed as protection from virus-induced cytopathogenicity after 3 to 4 days by MTT method; format: functional, cell-based; details: Bovine viral diarrhea virus isolates and strains, ATCC VR-534, MDBK
Summary of the method: (§2)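 Confluent monolayers grown overnight (BHK-21 at 5×10⁴ cells/well for YFV and Reo-1; MDBK at 3×10⁴ cells/well for BVDV). Infection at m.o.i. 0.01 for 2 h in maintenance MEM-Earle with 0.5% inactivated FBS, then serial compound dilutions added. Viability read by MTT after 3–4 days at 37 °C. EC50 taken from linear regression against untreated controls.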

Yellow fever virus = assay: Antiviral activity against Yellow fever virus 17D Stamaril Pasteur J07B01 infected in BHK21 cells assessed as protection from virus-induced cytopathogenicity after 3 to 4 days by MTT method; format: functional, cell-based; details: Stamaril Pasteur J07B01, BHK-21; summary of the method: as §2
[6] = Antiviral activity against Human respiratory syncytial virus A2 ATCC VR-1540 infected in Vero 76 cells after 5 days by plaque reduction assays; format: functional, cell-based; details: ATCC VR-1540, Vero 76, 120 h
[7] = Cytotoxicity against mock-infected human MT4 cells assessed as reduction in proliferation after 96 hrs by MTT method; format: cell-based
Summary of the method: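 Exponentially growing MT-4 cells seeded at 1 × 10⁵ cells/mL in RPMI-1640 with 10% FBS, penicillin and streptomycin. Held 96 h at 37 °C, 5% CO₂ with or without serial compound dilutions; viability by MTT. Compounds dissolved in DMSO at 100 mM stock, then diluted in medium. CC50 by linear regression.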

[8] = system: Vesicular stomatitis Indiana virus; assay: Antiviral activity against Vesicular stomatitis Indiana virus ATCC VR 158 infected in Vero 76 cells after 2 days by plaque reduction assays; format: functional, organism-based; details: ATCC VR 158, Vero 76, 48 h
Coxsackievirus B5 = assay: Antiviral activity against Coxsackievirus B5 Faulkner (ATCC VR-185) infected in Vero 76 cells after 3 days by plaque reduction assays; format: functional, organism-based; details: Enterovirus B, Vero 76, 72 h
Human alphaherpesvirus 1 = assay: Antiviral activity against Human herpesvirus 1 strain KOS ATCC VR- 1493 infected in Vero 76 cells after 3 days by plaque reduction assays; format: functional, organism-based; details: Human alphaherpesvirus 1, KOS ATCC VR1493, Vero 76, 72 h
[9] = Antiviral activity against Simian virus 12 3651 (ATCC VR- 214) infected in BHK21 cells assessed as protection from virus-induced cytopathogenicity after 3 to 4 days by MTT method; format: functional, cell-based; details: BHK-21; summary of the method: as §2
[10] = system: Human poliovirus 1 strain Sabin; assay: Antiviral activity against Poliovirus 1 strain Sabin ATCC VR-1562 infected in Vero 76 cells after 2 days by plaque reduction assays; format: functional, organism-based; details: Enterovirus C, ATCC VR-1562, Vero 76, 48 h
[11] = Cytotoxicity against mock-infected hamster BHK21 cells assessed as reduction in proliferation after 72 hrs by MTT method; format: cell-based, Mesocricetus auratus, BHK-21; summary of the method: as §1

| SMILES | CC50 [1] [µM] | CC50 at 72 h [2] [µM] | EC50 [3] [µM] | EC50 [4] [µM] | EC50 [5] [µM] | EC50 (Yellow fever virus) [µM] | EC50 [6] [µM] | CC50 at 96 h [7] [µM] | EC50 [8] [µM] | EC50 (Coxsackievirus B5) [µM] | EC50 (Human alphaherpesvirus 1) [µM] | EC50 [9] [µM] | EC50 [10] [µM] | CC50 at 72 h [11] [µM] |
| --- | --- | --- | --- | --- | --- | --- | --- | --- | --- | --- | --- | --- | --- | --- |
| Nc1nc2c(ncn2COCCO)c(=O)[nH]1 [ACYCLOVIR] | > 100 |  |  |  |  |  |  |  |  |  |  |  |  |  |
| O=[N+]([O-])c1ccc(-c2nc3cc4cccnc4c(Cl)c3[nH]2)cc1 | > 100 | > 100 | > 100 | > 100 | 1.2 | > 100 | > 100 | > 100 | > 100 | > 100 | > 44 | > 100 | > 100 | > 100 |
| c1cnc2[nH]c(-c3ccoc3)nc2c1 | > 100 | > 100 | > 100 | > 100 | > 100 | > 100 | > 100 | > 100 | > 100 | > 100 | > 100 | > 100 | > 100 | > 100 |
| N#Cc1ccc(-c2nc3cccnc3[nH]2)cc1 | > 100 | > 100 | > 100 | > 100 | > 100 | > 100 | > 100 | > 100 | > 100 | > 100 | > 100 | > 100 | > 100 | > 100 |
| CC(=O)c1ccc(-c2nc3cc(Br)cnc3[nH]2)cc1 | 50 | > 100 | 28 | > 50 | > 100 | > 100 | > 50 | 28 | > 50 | > 50 | > 50 | > 100 | > 50 | > 100 |
| N#Cc1ccc(/C=N/c2cc3cccnc3c(Cl)c2N)cc1 | > 100 | > 100 | > 100 | > 100 | 2 | > 100 | 26 | 46 | > 100 | 46 | > 100 | > 100 | > 100 | > 100 |
| C[C@@]1(O)[C@H](O)[C@@H](CO)O[C@H]1n1ccc(N)nc1=O |  |  |  |  |  | > 100 |  |  |  |  |  | 16 |  |  |
| Nc1ccn(C[C@@H](CO)OCP(=O)(O)O)c(=O)n1 [CIDOFOVIR] | > 100 |  |  | 19 |  |  |  |  |  |  |  |  |  |  |
| Nc1c(/N=C/c2ccc([N+](=O)[O-])cc2)cc2cccnc2c1Cl | > 100 | > 100 | > 100 | 88 | 1.7 | > 100 | 14 | 53 | > 100 | > 100 | > 100 | > 100 | > 100 | > 100 |
| c1cnc2[nH]c(C3CCCCC3)nc2c1 | > 100 | > 100 | > 100 | > 100 | > 100 | > 100 | > 100 | > 100 | > 100 | 86 | > 100 | > 100 | > 100 | > 100 |
| FC(F)(F)c1ccc(-c2nc3cccnc3[nH]2)cc1 | > 100 | > 100 | > 100 | > 100 | > 100 | > 100 | > 100 | > 100 | > 100 | 18 | > 100 | > 100 | > 100 | > 100 |
| FC(F)(F)c1ccc(-c2nc3cc(Br)cnc3[nH]2)cc1 | > 100 | > 100 | > 100 | 4 | > 100 | > 100 | > 100 | > 100 | > 100 | > 100 | > 100 | > 100 | > 100 | > 100 |
| CC(=O)c1ccc(-c2nc3ccncc3[nH]2)cc1 | > 100 | > 100 | > 100 | > 100 | 7 | > 100 | > 100 | > 100 | > 100 | > 100 | > 100 | > 100 | > 100 | > 100 |
| CC(=O)c1ccc(-c2nc3cccnc3[nH]2)cc1 | > 100 | > 100 | > 100 | > 100 | 65 | > 100 | > 100 | > 100 | > 100 | > 100 | > 100 | > 100 | > 100 | > 100 |
| Brc1cnc2[nH]c(-c3ccoc3)nc2c1 | 40 | 40 | 20 | > 40 | 40 | > 100 | > 40 | 20 | > 40 | > 40 | > 40 | > 100 | > 40 | > 100 |
| N#Cc1ccc(-c2nc3ccncc3[nH]2)cc1 | > 100 | > 100 | > 100 | 56 | 9 | > 100 | > 100 | > 100 | > 100 | > 100 | > 100 | > 100 | > 100 | > 100 |
| N#Cc1ccc(/C=N/c2cc3c(=O)cc[nH]c3c(Cl)c2N)cc1 | > 100 | > 100 | > 100 | > 100 | 28 | > 87 | > 100 | > 100 | > 100 | > 100 | > 100 | > 100 | > 100 | > 100 |
| Nc1c(/N=C/c2ccc(C(F)(F)F)cc2)cc2cccnc2c1Cl | 90 | > 100 | > 100 | > 90 | 14 | > 25 | 12 | 49 | > 90 | 29 | > 100 | > 25 | 57 | > 25 |
| Brc1cnc2[nH]c(C3CCCCC3)nc2c1 | > 100 | > 100 | > 100 | 16 | > 100 | > 100 | > 100 | > 100 | > 100 | 20 | > 100 | > 100 | > 100 | > 100 |
| O=c1cnn([C@@H]2O[C@H](CO)[C@@H](O)[C@H]2O)c(=O)[nH]1 [6-AZAURIDINE] | ≥ 12.5 |  |  |  |  |  | 1.2 |  |  |  |  |  |  |  |
| C#C[C@@]1(O)[C@H](O)[C@@H](CO)O[C@H]1n1ccc(N)nc1=O [2'-ETHYNYL-D-CYTIDINE] | > 100 |  |  |  |  |  |  |  |  |  |  |  | 23 |  |
| C[C@@]1(O)[C@H](O)[C@@H](CO)O[C@H]1n1cnc2c(=O)[nH]c(N)nc21 [2'-B-METHYL-GUANOSINE] |  | > 100 |  |  | 1.1 |  |  |  |  |  |  |  |  | > 100 |
